The source made the active and inactive calls. The calls are words filed in the database; no cut-off is given here.
Tests used:
[1] = test system: MT4; assay: Cytotoxicity against human MT4 cells; assay type: functional, cell-based
Outline: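 Cytotoxicity was measured in MT4 cells and given as IC50, the concentration decreasing viable cell number by 50%.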

[2] = Therapeutic index, IC50 for MT-4/EC50 for HIV1 NL4-3; details: human, MT-4 cells
[3] = test system: MT4; assay: Antiviral activity against HIV1 NL4-3 in MT4 cells; assay type: functional, cell-based; details: for EC50: Homo sapiens, NL4-3, MT4
Outline: (§1)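 MT4 cells were infected with HIV-1 at MOI 0.01 using the strain named in the line. NL4-3 is a T-cell adapted X4 wild-type virus. PI-R is M46I/L63P/V82T/I84V, resistant to multiple protease inhibitors. Supernatants were collected on day 4 postinfection for p24 ELISA. EC50 = concentration inhibiting replication by 50%.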

[4] = Therapeutic index, IC50 for H9/EC50 for HIV 3B; assay type: cell-based; details: human, H9 cells; read-out: Ratio IC50/EC50
Outline: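 Therapeutic index is IC50 divided by EC50. IC50 is the XTT toxicity in mock-infected H9 cells. EC50 is the 50% suppression of p24 in HIV-1 IIIB-infected H9 cells at day 6.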

[5] = test system: H9; assay: Antiviral activity against HIV1 3B in H9 lymphocytes; assay type: functional, cell-based; details: for EC50: Homo sapiens
Outline: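 HIV-1 IIIB isolate (125 TCID50) added to H9 cells at 3 × 10⁵ cells/mL in RPMI 1640 with 10% fetal calf serum and L-glutamine, 37 °C, 5% CO2. Media replaced on days 1 and 4 postinfection. Supernatant p24 antigen capture on day 6. EC50 = concentration suppressing replication by 50%. AZT run as positive control each experiment.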

[6] = test system: H9; assay: Cytotoxicity against human H9 lymphocytes; assay type: functional, cell-based
Outline: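 Mock-infected H9 cells were treated in parallel with the antiviral plates under identical conditions, without virus, and were read by XTT on day 6. IC50 = concentration toxic to 50% of mock-infected cells.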

[7] = test system: MT4; assay: Antiviral activity against HIV1 PI-R replication in human MT4 cells; assay type: functional, cell-based; outline: as §1
[8] = test system: MT4; assay: Antiviral activity against HIV1 FHR2 replication in MT4 cells; assay type: functional, cell-based; details: Homo sapiens; outline: as §1
[9] = Cytotoxicity against COS-TZM fused cells; assay type: functional, cell-based
Outline: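 Cytotoxicity was determined as IC50 in a one-day assay, matching the fusion assay duration. The highest concentration tested was 10 µg/mL.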

[10] = Inhibition of membrane fusion between HIV1 NL4-3 envelope gene expressing COS cells and TZM cells; assay type: functional, cell-based
Outline: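 COS cells were electroporated with pSRHS carrying the HIV-1 NL4-3 envelope genes (2 µg per 10⁶ cells, 950 µF, 150 V) and cultured 1 day. They were then mixed with TZM cells (10⁴ COS : 10 × 10⁴ TZM) with compound at various concentrations, 37 °C, 24 h. Luciferase read-out. EC50 = 50% inhibition of envelope-mediated fusion.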

[11] = test system: MT4; assay: Antiviral activity against HIV1 NL4-3 replication in human MT4 cells; assay type: functional, cell-based; details: NL4-3, MT4; outline: as §1
[12] = test system: MT4; assay: Antiviral activity against HIV1 FHR2 replication in MT4 cells at 5 uM; assay type: functional, cell-based
[13] = test system: MT4; assay: Cytotoxicity against human MT4 cells at 5 uM; assay type: functional, cell-based

EC50 [5] | EC50 [10] | Structure (SMILES) | IC50 [1] | selectivity ratio [2] | EC50 [3] | selectivity ratio [4] | IC50 [6] | Activity [3] | EC50 [7] | EC50 [8] | IC50 [9] | EC50 [11] | Activity [12] | IC50 [13] | Activity [5]
– | – | C=C(C)[C@@H]1CC[C@]2(C(=O)NCCCCCCCCCCC(=O)O)CC[C@]3(C)[C@H](CC[C@@H]4[C@@]5(C)CC[C@H](OC(=O)CC(C)(C)C(=O)O)C(C)(C)[C@@H]5CC[C@]43C)[C@@H]12 | 11000 nM | 1570 | 7 nM | – | – | – | – | – | – | – | – | – | –
680 nM | – | C[C@H]1[C@H](C)CC[C@]2(C(=O)O)CC[C@]3(C)C(=CC[C@@H]4[C@@]5(C)CC[C@H](OC(=O)CC(C)(C)CC(=O)O)C(C)(C)[C@@H]5CC[C@]43C)[C@H]12 | – | – | – | 42 | 28500 nM | inactive | – | – | – | – | – | – | –
9300 nM | – | CC1(C)C=C2[C@H]3CC[C@@H]4[C@@]5(C)CC[C@H](OC(=O)C(C)(C)CC(=O)O)C(C)(C)[C@@H]5CC[C@@]4(C)[C@]3(C)CC[C@@]2(C(=O)NCCCCCCCCCCC(=O)O)CC1 | – | – | – | > 3.5 | > 32600 nM | inactive | – | – | – | – | – | – | –
17 nM | 5850 nM | CC(C)C[C@@H](CO)NC(=O)[C@]12CCC(C)(C)C=C1[C@H]1CC[C@@H]3[C@@]4(C)CC[C@H](OC(=O)CC(C)(C)C(=O)O)C(C)(C)[C@@H]4CC[C@@]3(C)[C@]1(C)CC2 | 23500 nM | 522 | 45 nM | > 2500 | > 42700 nM | – | 88 nM | 2780 nM | > 14600 nM | 45 nM | – | – | –
79 nM | – | C[C@H]1[C@H](C)CC[C@]2(C(=O)O)CC[C@]3(C)C(=CC[C@@H]4[C@@]5(C)CC[C@H](OC(=O)CC(C)(C)C(=O)O)C(C)(C)[C@@H]5CC[C@]43C)[C@H]12 | 21000 nM | 2.5 | 8300 nM | 360 | 28500 nM | – | – | – | – | – | – | – | –
7 nM | > 17100 nM | C=C(C)[C@@H]1CC[C@]2(C(=O)O)CC[C@]3(C)[C@H](CC[C@@H]4[C@@]5(C)CC[C@H](OC(=O)CC(C)(C)C(=O)O)C(C)(C)[C@@H]5CC[C@]43C)[C@@H]12 [BEVIRIMAT] | – | > 52 | 96 nM | > 6250 | > 42800 nM | – | 430 nM | – | > 17100 nM | 96 nM | inactive | > 5000 nM | –
7 nM | 5210 nM | CC1(C)C=C2[C@H]3CC[C@@H]4[C@@]5(C)CC[C@H](OC(=O)CC(C)(C)C(=O)O)C(C)(C)[C@@H]5CC[C@@]4(C)[C@]3(C)CC[C@@]2(C(=O)NCCCCCCCCCCC(=O)O)CC1 | 19500 nM | 177 | 110 nM | 3400 | 24000 nM | – | – | – | > 13000 nM | – | – | – | –
– | – | CC(C)(CC(=O)O)CC(=O)O[C@H]1CC[C@]2(C)[C@H]3CC=C4[C@@H]5CC(C)(C)CC[C@]5(C(=O)O)CC[C@@]4(C)[C@]3(C)CC[C@H]2C1(C)C | – | – | – | – | – | inactive | – | – | – | – | – | – | inactive
2600 nM | – | C=C(C)[C@@H]1CC[C@]2(C)CC[C@]3(C)[C@H](CC[C@@H]4[C@@]5(C)CC[C@H](OC(=O)CC(C)(C)C(=O)O)C(C)(C)[C@@H]5CC[C@]43C)[C@@H]12 | > 36100 nM | > 1.7 | 21600 nM | > 17.2 | > 45100 nM | – | – | – | – | – | – | – | –
– | – | Cc1cn([C@H]2C[C@H](N=[N+]=[N-])[C@@H](CO)O2)c(=O)[nH]c1=O [ZIDOVUDINE] | > 37500 nM | – | – | – | – | – | 19 nM | 19 nM | – | 13 nM | – | – | –
– | – | C=C(C)[C@@H]1CC[C@]2(C(=O)N[C@@H](CC(C)C)C(=O)O)CC[C@]3(C)[C@H](CC[C@@H]4[C@@]5(C)CC[C@H](OC(=O)CC(C)(C)C(=O)O)C(C)(C)[C@@H]5CC[C@]43C)[C@@H]12 | 12200 nM | > 1220 | 10 nM | – | – | – | 6 nM | 50 nM | – | 10 nM | – | – | –
320 nM | – | CC1(C)CC[C@]2(C(=O)O)CC[C@]3(C)C(=CC[C@@H]4[C@@]5(C)CC[C@H](OC(=O)CC(C)(C)C(=O)O)C(C)(C)[C@@H]5CC[C@]43C)[C@@H]2C1 | 20200 nM | 2.4 | 8300 nM | > 133 | > 42700 nM | – | – | – | – | – | – | – | –
– | – | CC(C)C[C@H](NC(=O)[C@@]1(C)CC[C@]2(C)CC[C@]3(C)C(=CC(=O)[C@@H]4[C@@]5(C)CC[C@H](OC(=O)CC(C)(C)C(=O)O)C(C)(C)[C@@H]5CC[C@]43C)[C@@H]2C1)C(=O)O | – | – | – | – | – | inactive | – | – | – | – | – | – | inactive
15.6 nM | 3580 nM | CC(C)C[C@H](NC(=O)[C@]12CCC(C)(C)C=C1[C@H]1CC[C@@H]3[C@@]4(C)CC[C@H](OC(=O)CC(C)(C)C(=O)O)C(C)(C)[C@@H]4CC[C@@]3(C)[C@]1(C)CC2)C(=O)O | 22500 nM | 2650 | 8.5 nM | > 2740 | > 42700 nM | – | 21 nM | 130 nM | > 14300 nM | 8.5 nM | – | – | –
– | – | CC(C)(CC(=O)O[C@H]1CC[C@]2(C)[C@H]3C(=O)C=C4[C@@H]5C[C@@](C)(C(=O)O)CC[C@]5(C)CC[C@@]4(C)[C@]3(C)CC[C@H]2C1(C)C)C(=O)O | – | – | – | – | – | inactive | – | – | – | – | – | – | inactive

Structure (SMILES) | EC50 [5] | EC50 [10] | IC50 [1] | selectivity ratio [2] | EC50 [3] | selectivity ratio [4] | IC50 [6] | Activity [3] | EC50 [7] | EC50 [8] | IC50 [9] | EC50 [11] | Activity [12] | IC50 [13] | Activity [5]
C=C(C)[C@@H]1CC[C@]2(C(=O)NCCCCCCCC(=O)N[C@@H](CC(C)C)[C@H](O)CC(=O)O)CC[C@]3(C)[C@H](CC[C@@H]4[C@@]5(C)CC[C@H](O)C(C)(C)[C@@H]5CC[C@]43C)[C@@H]12 | – | 8.6 nM | – | – | – | – | – | – | – | – | > 13200 nM | – | – | – | –
